Experiment [1] has as its target T1, BMPR2 kinase domain (Homo sapiens, UniProt Q13873).
T1 sequence (Q13873 188-517): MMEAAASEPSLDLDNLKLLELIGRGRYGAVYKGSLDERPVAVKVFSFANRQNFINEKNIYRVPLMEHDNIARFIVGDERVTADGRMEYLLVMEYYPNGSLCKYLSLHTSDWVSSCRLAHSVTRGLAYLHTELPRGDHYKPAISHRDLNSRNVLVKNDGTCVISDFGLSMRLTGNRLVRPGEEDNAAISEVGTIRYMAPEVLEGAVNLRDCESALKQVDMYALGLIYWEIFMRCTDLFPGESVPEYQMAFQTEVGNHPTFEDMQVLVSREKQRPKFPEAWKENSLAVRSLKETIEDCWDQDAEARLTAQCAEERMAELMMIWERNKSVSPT
Put plainly: BMPR2 Kinase-Glo kinase inhibition assay. The settings on record: for fold loss of BMPR2 potency: compared to parent CDD-1115 (CDD-1280: relative to CDD-1281). It is filed as biochemical. A digest of the protocol: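 Recombinant human BMPR2 kinase domain (aa188-517, C-terminal His-tag) expressed in E. coli and purified by affinity, anion-exchange and size-exclusion chromatography. Substrate-free ATPase end-point assay: 10 μM ATP, 0.02% Tween-20, kinase buffer, 30 min at 30 °C. Enzyme level optimized for linear initial velocity. Leftover ATP read by luciferase luminescence, with no-kinase controls. Kiapp from modified Morrison equation fit to normalized fractional activity, no inhibition mode assumed.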
On the technique in general: Kinase-Glo measures the ATP left after a reaction by luminescence.

The target in experiment [2] is T1, BMPR2 kinase domain. Put plainly: Thermal shift assay. It is filed as binding. The settings on record: 50 μM compound; BMPR2 alone Tm 52.1 °C. A digest of the protocol:
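Purified BMPR2 kinase domain (1 μg) in 50 mM Tris–HCl pH 7.5, 150 mM NaCl with 50 μM test compound and 5× SYPRO Orange. Heated 20 to 95 °C, fluorescence read every 10 s. Tm taken from the unfolding curve; three technical replicates averaged.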

Experiment [3] deals with pSMAD1/5 in human umbilical vein endothelial cells (HUVECs). Put plainly: pSMAD1/5 Western blot, BMP9-stimulated HUVECs. It is filed as cell-based. As to conditions: 25 μM, 30 min pretreatment, 0.5 ng/mL BMP9 15 min. In short, it runs like this: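 HUVECs, about 3 × 10^5 per well, starved overnight in Kaighn's F-12 with 0.5% FBS and 30 μg/mL endothelial cell growth supplement. Pretreated with inhibitors for 30 min, then given 0.5 ng/mL BMP9 for 15 min. Lysed with protease and phosphatase inhibitors. SDS-PAGE immunoblot for pSMAD1/5, SMAD1, SMAD5 and GAPDH, with densitometry. n = 3 biological replicates; one-way ANOVA with Tukey post hoc test.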
(In western blotting, separated proteins are transferred to a membrane and probed.)

For another experiment, the target named is WNK1 (Homo sapiens, UniProt Q9H4A3). Put plainly: ThermoFisher Kd Elect screening. It is filed as binding.
The target in a further experiment is WNK2 (Homo sapiens, UniProt Q9Y3S1). Put plainly: ThermoFisher Kd Elect screening. The experiment is classed as binding.
Chain of WNK2 (Q9Y3S1 whole entry): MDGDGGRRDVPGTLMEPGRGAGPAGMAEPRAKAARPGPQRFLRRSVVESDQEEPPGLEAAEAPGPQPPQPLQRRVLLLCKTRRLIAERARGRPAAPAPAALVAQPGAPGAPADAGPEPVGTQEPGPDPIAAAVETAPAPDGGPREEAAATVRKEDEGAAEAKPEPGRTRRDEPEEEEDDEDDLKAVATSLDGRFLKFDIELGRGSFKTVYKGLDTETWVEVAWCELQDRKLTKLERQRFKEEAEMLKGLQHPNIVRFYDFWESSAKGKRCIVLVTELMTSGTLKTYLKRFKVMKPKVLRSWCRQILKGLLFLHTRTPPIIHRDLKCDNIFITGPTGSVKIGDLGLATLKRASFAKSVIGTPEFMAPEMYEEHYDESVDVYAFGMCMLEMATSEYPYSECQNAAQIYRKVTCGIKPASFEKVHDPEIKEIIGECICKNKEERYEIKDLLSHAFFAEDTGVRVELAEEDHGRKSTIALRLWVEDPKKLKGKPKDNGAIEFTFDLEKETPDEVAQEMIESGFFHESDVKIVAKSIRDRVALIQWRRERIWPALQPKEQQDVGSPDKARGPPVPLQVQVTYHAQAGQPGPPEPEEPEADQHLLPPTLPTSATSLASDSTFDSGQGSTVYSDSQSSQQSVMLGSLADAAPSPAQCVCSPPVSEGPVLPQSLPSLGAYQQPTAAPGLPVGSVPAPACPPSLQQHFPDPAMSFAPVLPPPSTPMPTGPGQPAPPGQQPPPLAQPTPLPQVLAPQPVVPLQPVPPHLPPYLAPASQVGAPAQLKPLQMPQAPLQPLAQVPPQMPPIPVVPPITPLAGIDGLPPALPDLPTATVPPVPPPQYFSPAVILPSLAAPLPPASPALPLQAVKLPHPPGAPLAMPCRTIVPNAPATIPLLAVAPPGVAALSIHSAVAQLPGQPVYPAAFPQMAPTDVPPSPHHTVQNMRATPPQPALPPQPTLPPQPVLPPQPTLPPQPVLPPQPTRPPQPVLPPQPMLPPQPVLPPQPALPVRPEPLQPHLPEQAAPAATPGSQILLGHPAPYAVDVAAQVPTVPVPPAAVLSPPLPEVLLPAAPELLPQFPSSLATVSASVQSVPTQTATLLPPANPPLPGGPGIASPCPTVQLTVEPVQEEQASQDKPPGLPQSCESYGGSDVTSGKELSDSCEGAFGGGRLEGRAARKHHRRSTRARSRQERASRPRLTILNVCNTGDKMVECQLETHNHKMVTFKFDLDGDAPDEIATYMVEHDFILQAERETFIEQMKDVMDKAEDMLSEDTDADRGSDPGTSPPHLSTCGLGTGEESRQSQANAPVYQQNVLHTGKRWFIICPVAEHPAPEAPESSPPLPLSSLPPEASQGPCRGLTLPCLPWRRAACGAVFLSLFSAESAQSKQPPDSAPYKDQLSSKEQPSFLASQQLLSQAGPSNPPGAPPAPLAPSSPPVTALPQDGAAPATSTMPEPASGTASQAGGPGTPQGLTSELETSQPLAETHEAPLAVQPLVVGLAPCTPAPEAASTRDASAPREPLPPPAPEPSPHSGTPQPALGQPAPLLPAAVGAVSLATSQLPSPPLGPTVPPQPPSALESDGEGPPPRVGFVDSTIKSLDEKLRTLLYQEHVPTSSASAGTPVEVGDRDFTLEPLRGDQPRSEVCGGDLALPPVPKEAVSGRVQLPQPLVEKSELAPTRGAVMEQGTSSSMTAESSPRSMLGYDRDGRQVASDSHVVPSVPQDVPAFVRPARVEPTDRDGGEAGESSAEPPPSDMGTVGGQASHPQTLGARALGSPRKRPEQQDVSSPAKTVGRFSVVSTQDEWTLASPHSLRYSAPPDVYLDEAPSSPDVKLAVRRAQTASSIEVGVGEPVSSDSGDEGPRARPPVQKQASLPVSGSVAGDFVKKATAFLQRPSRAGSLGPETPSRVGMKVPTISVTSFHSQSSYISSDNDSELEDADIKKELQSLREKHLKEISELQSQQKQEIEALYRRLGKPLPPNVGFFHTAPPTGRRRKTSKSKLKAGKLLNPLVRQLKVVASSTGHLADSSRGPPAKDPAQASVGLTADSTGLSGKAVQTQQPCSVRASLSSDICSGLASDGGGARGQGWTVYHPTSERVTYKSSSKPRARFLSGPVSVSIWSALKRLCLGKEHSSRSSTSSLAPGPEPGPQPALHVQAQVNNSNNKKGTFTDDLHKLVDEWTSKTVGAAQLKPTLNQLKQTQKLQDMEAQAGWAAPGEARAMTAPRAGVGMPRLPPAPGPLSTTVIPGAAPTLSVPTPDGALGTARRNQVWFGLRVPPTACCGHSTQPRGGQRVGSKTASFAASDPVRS

Chain of WNK1 (Q9H4A3 whole entry): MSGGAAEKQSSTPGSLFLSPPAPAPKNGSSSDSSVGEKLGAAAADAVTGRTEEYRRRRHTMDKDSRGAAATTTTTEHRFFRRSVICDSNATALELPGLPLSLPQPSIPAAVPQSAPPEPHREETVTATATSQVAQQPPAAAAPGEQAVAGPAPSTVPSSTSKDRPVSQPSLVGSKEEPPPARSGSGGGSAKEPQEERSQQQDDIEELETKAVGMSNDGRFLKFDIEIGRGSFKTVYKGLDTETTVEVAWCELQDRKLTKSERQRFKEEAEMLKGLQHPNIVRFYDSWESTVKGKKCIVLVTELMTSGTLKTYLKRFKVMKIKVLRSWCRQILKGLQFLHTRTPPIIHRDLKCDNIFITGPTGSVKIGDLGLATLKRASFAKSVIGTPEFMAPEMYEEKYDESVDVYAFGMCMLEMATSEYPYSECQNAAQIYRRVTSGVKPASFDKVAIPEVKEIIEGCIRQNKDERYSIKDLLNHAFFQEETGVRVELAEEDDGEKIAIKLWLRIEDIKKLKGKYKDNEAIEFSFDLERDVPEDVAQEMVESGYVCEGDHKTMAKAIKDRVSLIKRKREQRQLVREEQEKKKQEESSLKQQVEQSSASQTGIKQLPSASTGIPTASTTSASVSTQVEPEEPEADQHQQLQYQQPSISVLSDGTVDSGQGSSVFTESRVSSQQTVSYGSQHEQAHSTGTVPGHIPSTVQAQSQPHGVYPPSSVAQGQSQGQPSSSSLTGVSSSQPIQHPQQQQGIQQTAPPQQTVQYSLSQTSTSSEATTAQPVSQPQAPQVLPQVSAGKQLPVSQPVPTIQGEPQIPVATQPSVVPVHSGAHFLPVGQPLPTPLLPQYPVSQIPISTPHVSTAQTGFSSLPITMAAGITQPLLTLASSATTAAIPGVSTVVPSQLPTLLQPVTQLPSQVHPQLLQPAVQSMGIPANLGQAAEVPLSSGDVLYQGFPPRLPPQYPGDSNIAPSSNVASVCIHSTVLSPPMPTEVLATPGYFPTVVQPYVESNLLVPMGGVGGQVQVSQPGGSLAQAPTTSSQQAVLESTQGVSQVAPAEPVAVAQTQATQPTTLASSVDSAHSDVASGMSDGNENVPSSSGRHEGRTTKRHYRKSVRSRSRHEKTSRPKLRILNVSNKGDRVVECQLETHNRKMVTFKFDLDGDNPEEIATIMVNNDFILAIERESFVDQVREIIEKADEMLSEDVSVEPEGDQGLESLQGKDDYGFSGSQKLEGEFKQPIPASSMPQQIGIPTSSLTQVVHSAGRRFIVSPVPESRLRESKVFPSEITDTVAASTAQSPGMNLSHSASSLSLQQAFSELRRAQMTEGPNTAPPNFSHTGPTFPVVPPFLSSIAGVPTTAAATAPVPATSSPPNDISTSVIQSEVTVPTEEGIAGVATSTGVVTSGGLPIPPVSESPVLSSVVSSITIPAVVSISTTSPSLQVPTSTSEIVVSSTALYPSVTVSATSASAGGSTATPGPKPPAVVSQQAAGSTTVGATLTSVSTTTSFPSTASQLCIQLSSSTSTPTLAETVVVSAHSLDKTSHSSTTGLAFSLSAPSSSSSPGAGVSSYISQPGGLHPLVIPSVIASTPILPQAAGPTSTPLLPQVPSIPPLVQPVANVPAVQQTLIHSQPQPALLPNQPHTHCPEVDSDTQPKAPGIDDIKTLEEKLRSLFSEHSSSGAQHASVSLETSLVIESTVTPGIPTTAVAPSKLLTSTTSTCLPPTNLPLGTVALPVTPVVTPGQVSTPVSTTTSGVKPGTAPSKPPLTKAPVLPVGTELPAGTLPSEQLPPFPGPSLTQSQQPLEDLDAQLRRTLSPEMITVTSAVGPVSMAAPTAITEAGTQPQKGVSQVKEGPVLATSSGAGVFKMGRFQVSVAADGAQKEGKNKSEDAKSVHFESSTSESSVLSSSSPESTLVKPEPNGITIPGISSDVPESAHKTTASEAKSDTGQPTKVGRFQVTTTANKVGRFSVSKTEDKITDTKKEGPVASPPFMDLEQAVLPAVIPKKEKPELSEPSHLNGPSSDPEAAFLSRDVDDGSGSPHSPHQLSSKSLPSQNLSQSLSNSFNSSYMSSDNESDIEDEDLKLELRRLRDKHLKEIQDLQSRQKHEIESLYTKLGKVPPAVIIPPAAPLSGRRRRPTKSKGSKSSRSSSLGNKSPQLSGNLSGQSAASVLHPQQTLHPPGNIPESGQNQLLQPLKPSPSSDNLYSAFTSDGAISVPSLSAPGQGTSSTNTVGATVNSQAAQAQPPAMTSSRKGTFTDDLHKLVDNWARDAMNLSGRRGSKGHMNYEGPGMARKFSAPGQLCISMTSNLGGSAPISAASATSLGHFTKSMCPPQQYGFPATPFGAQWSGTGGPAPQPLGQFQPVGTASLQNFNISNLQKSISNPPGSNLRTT

For the molecule `Cn1c(-c2ccc3cnccc3c2)nc2ccc(C(=O)NCc3cccc(C(N)=O)c3)cc21` [CDD-1280, N-(3-Carbamoylbenzyl)-2-(isoquinolin-6-yl)-1-methyl-1H-benzo[d]imidazole-6-carboxamide], on BMPR2 kinase domain [1], the “fold loss of BMPR2 potency” value is 2.7 fold.

For `CNC(=O)c1ccc2nc(-c3ccc4cnccc4c3)n([C@@H]3CC[C@@H](C(=O)NC)C3)c2c1` [CDD-1282, 2-(Isoquinolin-6-yl)-N-methyl-1-((1R,3R)-3-(methylcarbamoyl)cyclopentyl)-1H-benzo[d]imidazole-6-carboxamide], the “fold loss of BMPR2 potency” value at BMPR2 kinase domain [1] is listed as “complete loss of potency”.

`CNC(=O)[C@@H]1CC[C@@H](n2c(-c3ccc4cnccc4c3)nc3ccc(C(=O)NCc4ccccc4)cc32)C1` [CDD-1283, N-Benzyl-2-(isoquinolin-6-yl)-1-((1R,3R)-3-(methylcarbamoyl)cyclopentyl)-1H-benzo[d]imidazole-6-carboxamide]: the “fold loss of BMPR2 potency” value on BMPR2 kinase domain [1] was 6.2 fold.

`CNC(=O)[C@@H]1CC[C@@H](n2c(-c3cccc(Cl)c3)nc3ccc(C(=O)NCc4cccc(C(N)=O)c4)cc32)C1` [CDD-1284, N-(3-Carbamoylbenzyl)-2-(3-chlorophenyl)-1-((1R,3R)-3-(methylcarbamoyl)cyclopentyl)-1H-benzo[d]imidazole-6-carboxamide]: the “fold loss of BMPR2 potency” value on BMPR2 kinase domain [1] is on record as 160 fold. With `CNC(=O)[C@@H]1CC[C@@H](n2c(-c3cc(Cl)cc(Cl)c3)nc3ccc(C(=O)NCc4cccc(C(N)=O)c4)cc32)C1` [CDD-1285, N-(3-Carbamoylbenzyl)-2-(3,5-dichlorophenyl)-1-((1R,3R)-3-(methylcarba-moyl)cyclopentyl)-1H-benzo[d]imidazole-6-carboxamide], at BMPR2 kinase domain [1], the “fold loss of BMPR2 potency” value is 160 fold.

For the molecule `CNC(=O)CCc1ccc(C(=O)NCc2cccc(N3CCN(c4nc(Nc5cccc(S(N)(=O)=O)c5)ncc4OC)CC3)c2)cc1` [CDD-1431, N-(3-(4-(5-Methoxy-2-((3-sulfamoylphenyl)amino)pyrimidin-4-yl)piperazin-1-yl)benzyl)-4-(3-(methylamino)-3-oxopropyl)benzamide], on BMPR2 kinase domain [2], the “melting temperature (Tm)” value is 66.0 °C.

In the case of `COc1cnc(Nc2cccc(S(N)(=O)=O)c2)nc1N1CCN(c2ccccc2)CC1` [CDD-1496, 3-((5-Methoxy-4-(4-phenylpiperazin-1-yl)pyrimidin-2-yl)amino)benzenesulfonamide], on BMPR2 kinase domain [1] (compared to parent CDD-1431), the “fold drop in BMPR2 potency” value is on record as 2 fold. Also, the “phosphorylation of SMAD1/5 (pSMAD1/5)” value in experiment [3] is “significantly decreased”. On to `COc1cnc(Nc2cccc(S(N)(=O)=O)c2)nc1N1CCNCC1` [CDD-1497, 3-((5-Methoxy-4-(piperazin-1-yl)pyrimidin-2-yl)amino)benzenesulfonamide], for which the “fold drop in BMPR2 potency” value at BMPR2 kinase domain [1] (compared to parent CDD-1431) was determined as 12 fold.

Turning to `COc1cnc(Nc2cccc(S(N)(=O)=O)c2)nc1N1CCN(c2ccccc2)C(=O)C1` [CDD-1653, 3-((5-Methoxy-4-(3-oxo-4-phenylpiperazin-1-yl)pyrimidin-2-yl)amino)benzenesulfonamide], in experiment [3], the “phosphorylation of SMAD1/5 (pSMAD1/5)” value is on record as “significantly decreased”. Also, the Kd at WNK1 and on WNK2 was above 3 µM in each case. Regarding `CCOc1cnc(Nc2cccc(S(N)(=O)=O)c2)nc1N1CCN(c2ccccc2)C(=O)C1` [CDD-1703, 3-((5-Ethoxy-4-(3-oxo-4-phenylpiperazin-1-yl)pyrimidin-2-yl)amino)benzenesulfonamide], at BMPR2 kinase domain [1] (compared to parent CDD-1431), the “fold improved BMPR2 potency” value is recorded as 4 fold.

The values above are taken from publication PMC9924264 (Journal of Medicinal Chemistry, 2023).
